# Beta2AR agonist: human beta-2 adrenergic receptor agonism by FAP; P07550; response, % (test concentration not listed); Am2.2-beta2AR cells, FAP receptor internalization, flow cytometry; actives 0.43% (n = 340,000);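 active means response above a set limit, near 3 SD of response in nonfluorescent compounds, cut at about 42% in these data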
# Target sequence (P07550 whole entry, looked up): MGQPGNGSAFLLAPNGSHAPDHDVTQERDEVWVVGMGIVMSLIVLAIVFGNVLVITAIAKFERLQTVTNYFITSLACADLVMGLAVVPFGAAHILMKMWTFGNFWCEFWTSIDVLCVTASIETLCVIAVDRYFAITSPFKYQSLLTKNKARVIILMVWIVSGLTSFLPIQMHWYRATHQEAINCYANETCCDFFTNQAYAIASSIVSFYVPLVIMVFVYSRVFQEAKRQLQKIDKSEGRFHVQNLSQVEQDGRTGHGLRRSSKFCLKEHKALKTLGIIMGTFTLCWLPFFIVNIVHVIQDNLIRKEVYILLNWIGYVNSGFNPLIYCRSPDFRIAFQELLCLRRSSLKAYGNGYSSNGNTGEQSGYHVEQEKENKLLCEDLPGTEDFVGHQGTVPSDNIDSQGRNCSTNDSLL
# T cell HTS: T cell immune modulation candidate. 2C CD8+ T cell-vesicle binding, flow cytometry; hits give low values. response (vesicle binding), % at 7 µM. actives 0.068% (n = 330,000);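 active means response, share of CD8 T cells binding vesicles, and their 90th percentile fluorescence all below set limits, cut at about 80% in these data, passing the limit was not always enough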;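 further: values below 100% mean blocked vesicle binding to the CD8+ T cells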
#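 Read-out – percent CD8+ FL2 mean versus row control · System – murine 2C transgenic CD8+ T lymphocytes · Times – 1.5 h cell–vesicle binding at 37 °C, then 20 min icy labelling · Control set – naked vesicles low, QL9 vesicles with vehicle high · Detection – cytometric PE anti-B7-1 and Alexa647 anti-CD8 signals after 1% paraformaldehyde fixation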
# Exocytosis inh: blocks lytic granule exocytosis; TALL-104 LAMP-1 surface exposure, flow cytometry; cells stimulated with thapsigargin and PMA; inhibition, % at 10 µM; actives 0.66% (n = 360,000); AID 651702;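 active means inhibition above about 55%, limit read from the data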
# rCAG binder: binds r(CAG) RNA repeats | r(CAG) RNA repeat, TO-PRO-1 dye displacement fluorescence | inhibition, % at 3 µM | actives 1.3% (n = 370,000) | AID 651821;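 active means inhibition above the plate cutoff, the mean of all test compounds on that plate plus 3 SD, cut at about 35% in these data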;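 further: 0% = DMSO alone and 100% = 100 µM mitoxantrone as full dye displacement; higher means more dye released from RNA so lower well fluorescence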
# MPTP inh: permeability transition pore inhibition; inhibition, % at 10 µM; actives 1.4% (n = 360,000); isolated mouse mitochondria, Ca2+ swelling absorbance, 30 min;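 active means inhibition of 50% or more, scaled per plate between neutral and stimulator controls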;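 further: 0% = DMSO wells given calcium and 100% = 1 mM EGTA wells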
# V-ATPase pH: regulators of yeast V-ATPase proton transport; actives 0.37% (n = 350,000); S. cerevisiae, pHLuorin cytosolic pH fluorescence; response, % at 10 µM; in the data active means response mostly above about 7.3%, no sharp cut-off; inactive means mostly below about 5.4%; further: actives read high
# Beta2AR ag CP1: activates human beta-2 adrenergic receptor; actives 25% (n = 1,100); shares compounds with Beta2AR agonist; AID 540358; percent response (surface receptor), % at 10 µM; Am2.2-beta2AR cells, FAP surface receptor, flow cytometry; hits give low values;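 active means surface receptor percent response at or below 58%, roughly 3 SD from nonfluorescent compounds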
# B2AR FAP counter: fluorescence artifact in beta-2AR agonist FAP counterscreen; shares compounds with Beta2AR agonist; Am2.2 cells, FAP fluorogen flow cytometry; hits give low values; calls only at 10 µM; 1,100 tested, under 10 active; AID 588765;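 active means percent response below a set limit in fluorescence channel 1 and below 50% in channel 8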
# * hit, by the source's call; i = inactive; . = not tested or not shown. This is a sample that favours compounds with a hit; in the whole collection about 3.8% have one here.
SMILES,Beta2AR agonist,T cell HTS,Exocytosis inh,rCAG binder,MPTP inh,V-ATPase pH,Beta2AR ag CP1,B2AR FAP counter
COC(=O)[C@H](CC(C)C)N(CCCc1cn(CC2CCCCC2)nn1)S(=O)(=O)c1ccc(F)cc1Br,.,.,.,0.6,.,.,.,.
Cc1cc(NS(=O)(=O)C2CCN(C(=O)Cc3ccc(Cl)c(Cl)c3)CC2)no1,.,.,.,9.0,.,.,.,.
COc1cc(OC)nc(NC(=O)CSc2nnc(-c3ccccc3)n2C2CCCCC2)n1,96.8*,216.4,2.3,-0.5,2.9,-0.3,19.0*,i
Cc1cc(OCC(=O)Nc2cc(-c3nn4c(C)nnc4s3)ccc2C)ccc1Cl,79.0*,25.8,-4.0,0.6,-1.2,0.5,111.8,i
C=CCn1c(=N)n(CC(=O)c2cccc([N+](=O)[O-])c2)c2ccccc21,-8.5,196.5,0.5,4.0,-0.9,-2.8,.,.
O=C(CCN1C(=O)/C(=C/c2ccc(Cl)cc2)SC1=S)Nc1cccc(C(=O)O)c1,10.7,226.6,1.7,5.6,0.4,2.8,.,.
COc1ccc(-c2nc3scc(-c4ccc(OC)c(OC)c4)c3c(=O)o2)cc1,51.0*,436.5,-3.8,.,1.0,0.0,87.9,i
Cc1ccc(-n2nc3c(N4CCC(C(=O)NCCc5ccco5)CC4)nnc(C)c3c2C)cc1,12.6,84.8,11.4,5.4,-1.5,-2.2,.,.
O=C(N[C@@H](Cc1cccnc1)C(=O)N1CCC[C@H]1C(=O)NCCc1ccccc1Cl)c1cccs1,.,.,.,0.3,.,.,.,.
COC(=O)CNC(=O)CSc1nc2c(sc(=S)n2-c2ccccc2)c(=O)[nH]1,15.2,269.5,-2.5,9.0,0.5,0.6,.,.
CN(CC(=O)Nc1ccc(SC(F)F)cc1)C1CCCCC1,-0.3,254.9,-5.7,-5.5,0.7,-0.4,.,.
Cc1ccc(-n2ncc(C(=O)Nc3cc(Cl)cc(Cl)c3)c2C2CCNCC2)cc1C,56.4*,.,88.1*,10.1,2.2,-1.5,76.1,i
O=C(O)c1ccc([N+](=O)[O-])cc1,3.2,.,-1.5,0.9,0.0,1.7,.,.
CCC(CO)Nc1cccc2c1S(=O)(=O)N(Cc1cn(Cc3ccc(F)cc3)nn1)Cc1ccccc1O2 (stereo not drawn),.,.,.,5.5,.,.,.,.
O=C(c1cc(Cl)nc2ccccc12)N1CCN(S(=O)(=O)c2cccc(F)c2)CC1,-3.4,424.1,1.1,0.9,-0.2,-3.0,.,.
CCN(CC)S(=O)(=O)c1ccc(C)c(NC(=O)CNc2cccc(S(=O)(=O)N3CCOCC3)c2)c1,-2.0,121.0,-8.2,1.9,-0.1,1.5,.,.
CC1(C)Cc2c(c(N3CCOCC3)nc3sc4c(NCCN)ncnc4c23)CO1,105.3*,.,-0.8,21.2,0.5,-7.7,10.5*,i
Cc1ccc(C(=O)c2cc([N+](=O)[O-])ccc2N2CCCCC2)c(C)c1,60.9*,522.3,10.3,2.4,3.7,-2.7,41.0*,i
CCN1CCN(c2ccc(S(=O)(=O)N3CCCCC3)cc2NC(=O)c2cc3ccccc3o2)CC1,47.9*,451.9,-6.2,2.9,17.8,-3.2,115.4,i
COc1ccc(C(=O)NCC(c2ccco2)N2CCc3ccccc32)cc1 (stereo not drawn),54.4*,282.7,-4.1,-2.5,0.0,4.2,91.1,i
CCNC(=O)CC1SC(=Nc2ccc(C)cc2)NC1=O (stereo not drawn),-0.5,534.4,0.5,-1.5,0.5,-4.4,.,.
CC(C)CC(=O)c1c(O)cc(O)c2c1OC1=C(C(=O)C(C)(C)C(=O)C1(C)C)C2CC(C)C (stereo not drawn),.,.,.,29.0,.,.,.,.
CCOC(=O)COc1cccc2c(=O)n(CC(=O)NCCc3ccccc3)ccc12,43.7*,550.4,1.6,0.3,-0.1,-3.0,84.9,i
O=C(N/C(=C/c1ccc(Cl)cc1)c1nc2ccccc2[nH]1)c1ccco1,-1.8,233.1,-1.9,0.9,-0.1,0.0,.,.
CCOC(=O)Cn1cc(CN2C(C(=O)OC)CN(Cc3ccccc3)CCS2(=O)=O)nn1 (stereo not drawn),.,.,.,-1.0,.,.,.,.
SMILES,Beta2AR agonist,T cell HTS,Exocytosis inh,rCAG binder,MPTP inh,V-ATPase pH,Beta2AR ag CP1,B2AR FAP counter
COc1ccc(N2CCCN(CC(=O)Nc3ccc(Cl)cc3)CC2)cc1,.,.,.,0.7,.,.,.,.
CC(C)(C)c1ccc(-c2nnc(SCc3ccccc3)n2Cc2ccco2)cc1,.,.,.,2.3,.,.,.,.
O=C(Cc1ccccc1)NC1(Cc2ccc(O)cc2)CCCCC1,56.6*,498.1,0.9,-2.5,-0.4,-3.3,47.3*,i
CCN1CCCCC(NC(=O)c2cc(OC)c(OC)c(OC)c2)C1=O (stereo not drawn),.,.,.,0.6,.,.,.,.
CC1=NN(C(N)=S)C(=O)C1N=Nc1ccccc1 (stereo not drawn),-1.4,230.1,1.5,1.9,-0.1,-5.6,108.2,i
COC(=O)[C@]1(C#N)CC(=O)N(Cc2ccc(Cl)cc2)[C@@H]1c1ccc(OC)cc1,.,.,.,2.0,.,.,.,.
CC(C)[C@H](NC(=O)c1ccc(Cl)c(Cl)c1)C(=O)N1CCC[C@H]1C(=O)NCCc1ccccc1Cl,.,.,.,1.5,.,.,.,.
O=C(O)c1cccc(NC(=O)c2cccc(S(=O)(=O)N3CCc4ccccc43)c2)c1,0.8,208.0,-2.3,-7.2,-0.8,-1.1,.,.
COc1ccc2ccccc2c1CNC(C)c1ccccc1 (stereo not drawn),5.4,269.7,42.6,1.6,1.5,0.7,.,.
O=[N+]([O-])c1ccc(O)c(-c2cc(C(F)(F)F)nc(-c3ccccc3)n2)c1,47.7*,104.8,31.1,5.1,31.6,0.8,81.4,i
Cc1ccc(-c2csc3ncnc(Sc4nnc(CN5CCCCCC5=O)o4)c23)cc1,42.3*,413.1,-4.2,3.0,3.4,1.4,87.3,i
CCn1c2ccccc2c2cc(C=NNC(=O)CSc3nc4ccccc4c(=O)n3-c3ccccc3)ccc21,.,.,.,16.9,.,.,.,.
CCNc1ccccc(C(=O)/C=C/c2ccc3c(c2)OCO3)c1=O,-2.4,242.9,2.8,33.7,-1.0,-6.2,.,.
COc1ccc(Cl)cc1NC(=O)COc1ccc(S(=O)(=O)N2CCOCC2)cc1C,0.4,250.9,3.3,0.0,-1.5,-1.2,74.9,i
C/C(=N\Nc1nnc(-c2ccccc2)c(-c2ccccc2)n1)c1cccc([N+](=O)[O-])c1,4.1,609.4,-4.2,3.0,0.2,0.4,.,.
CSc1ccc(CN2CCC(Oc3ccc(C(=O)N4CCCC4)cc3)CC2)cc1,51.1*,314.6,-8.0,-8.8,-1.9,-3.2,70.3,i
O=S(=O)(Nc1cccc2ncccc12)c1cccs1,44.2*,385.5,-1.2,.,0.2,3.0,89.5,i
CCCCCCN1CCS(=O)(=O)N(Cc2ccc(C)cc2)C(C(=O)OC)C1 (stereo not drawn),.,.,.,0.2,.,.,.,.
